Only some compounds are listed: those with a hit (about 1.9% of all), similar ones and a draw of the others.
LEDGF integ inh: blockers of LEDGF/p75-dependent integrase strand transfer – biochemical, TR-FRET, high throughput, primary screen; hit rate 0.64% among 370,000; HIV-1 integrase (with human LEDGF/p75); TR-FRET IN-LEDGF/p75 DNA integration, Eu/Cy5; inhibition, % at 3.7 µM;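 active = inhibition above the screen-wide mean plus 3 SD, cut at about 13% in these data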;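 note: signal is the Cy5 over europium emission ratio at 671 and 618 nm; 0% = plate median of compound wells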
TDP2 absorb: human TDP2 enzyme inhibitors, primary screen, biochemical, epi absorbance, recombinant enzyme; Tyrosyl-DNA phosphodiesterase 2 (Homo sapiens), O95551; T5PNP hydrolysis, p-nitrophenol absorbance 415 nm; inhibition, % at 12.8 µM; hit rate 0.34% among 370,000;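 active = inhibition above the mean of all tested compounds plus 3 SD, set per campaign, cut at about 25% in these data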;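 note: 0% = DMSO with enzyme and 100% = buffer with substrate but no TDP2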
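Assay system: Recombinant human TDP2 | Quantity: 120 nM TDP2 per well | Incubation: 2 h at 37 °C | Signal: Epi absorbance | Evaluation: Percent inhibition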
Rin1 Abl inh: inhibitors of Rin1-Abl protein binding, primary screen, biochemical, TR-FRET. Tyrosine-protein kinase ABL1 (Homo sapiens) + Ras and Rab interactor 1 (Homo sapiens), …. inhibition, % at 7.35 µM. hit rate 0.4% among 360,000. AID 588664, 2011; in the data active = inhibition above about 5%, passing the limit was not always enough
UHRF1 binding: UHRF1 methylated DNA binding inhibitors, primary screen, counter-screen for MBD2 inhibitor project, biochemical, TR-FRET, human UHRF1, single concentration; UHRF1 binding to methylated oligo; inhibition, % at 4.4 µM; hit rate 0.75% among 370,000; E3 ubiquitin-protein ligase UHRF1 (Homo sapiens), Q96T88; in the data active = inhibition above about 21%;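 note: UHRF1 SRA domain binding a hemimethylated CpG hairpin DNA probe; 0% = median of test compound wells and 100% = reference inhibitor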
MBD2 DNA inh: inhibitors of MBD2 binding to methylated DNA, primary screen, biochemical, TR-FRET, DNA-binding domain, human | inhibition, % at 4.4 µM | Methyl-CpG-binding domain protein 2 (Homo sapiens), Q9UBB5 | hit rate 0.31% among 370,000 | AID 686964, 2013 | MBD2 binding to methylated oligonucleotide; in the data active = inhibition above about 13%
Target sequence (Q9UBB5 whole entry, looked up, the tested form may be a part): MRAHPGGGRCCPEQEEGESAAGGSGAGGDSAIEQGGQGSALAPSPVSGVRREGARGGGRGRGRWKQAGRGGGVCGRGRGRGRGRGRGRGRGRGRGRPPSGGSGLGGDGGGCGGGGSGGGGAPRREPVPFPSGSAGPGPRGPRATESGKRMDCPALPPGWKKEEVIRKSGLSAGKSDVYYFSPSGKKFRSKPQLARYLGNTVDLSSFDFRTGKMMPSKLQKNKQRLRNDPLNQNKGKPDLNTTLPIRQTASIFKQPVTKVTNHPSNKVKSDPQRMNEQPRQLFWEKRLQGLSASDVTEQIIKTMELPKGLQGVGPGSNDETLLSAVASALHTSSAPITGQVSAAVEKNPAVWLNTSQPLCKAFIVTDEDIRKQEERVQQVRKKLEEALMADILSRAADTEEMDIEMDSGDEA
Rin1-Abl confirm: Rin1-Abl binding inhibitor retest, confirmation, biochemical, TR-FRET. purified proteins. hit rate 49% among 1,300. inhibition, % at 7.35 µM. AID 602124, 2011. shares compounds with Rin1 Abl inh
GFP quencher: GFP fluorescence inhibitors and quenchers, artefact control for Rin1-Abl interaction inhibitor project, biochemical; hit rate 8.5% among 1,300; inhibitors/quenchers counterscreen; inhibition, % at 6.75 µM; shares compounds with Rin1 Abl inh;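 note: ABL1-eGFP fusion protein alone without its partner RIN1-SBP; 0% = protein with vehicle and 100% = wells lacking protein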
GFP quench dose: GFP fluorescence inhibitors and quenchers, dose response, artefact control for Rin1-Abl interaction inhibitor project, biochemical. shares compounds with Rin1 Abl inh. GFP fluorescence interference/quenching counterscreen. IC50, µM. 230 tested, under 10 active. AID 602182, 2012; call rule not given here;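 note: ABL1-eGFP fusion protein alone without its RIN1 binding partner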
Starred values were filed as active, the others as inactive; x = no result shown. Cut-off read from the data, not from the text of the source, unless noted: active = inhibition above about 6.5%; inactive = the rest.

SMILES	LEDGF integ inh	TDP2 absorb	Rin1 Abl inh	UHRF1 binding	MBD2 DNA inh	Rin1-Abl confirm	GFP quencher	others
c1ccc2[nH]c(SCc3cn4ccccc4n3)nc2c1	2.9	0.4	5.6*	0.9	1.0	-1.7	1.1
COCCN(C(=O)C1CCCC1)c1c(N)n(Cc2ccccc2)c(=O)[nH]c1=O	2.5	10.2	1.0	0.6	-1.2	x	x
CC(C)(C)OC(=O)NCc1cc2c(cc1/C=C/S(=O)(=O)NC1CCCC1)OCO2	1.8	5.3	x	-0.5	-1.6	x	x
Cc1cc(N2CCOCC2)nc(SCC(=O)c2ccc(Cl)cc2)n1	1.1	3.1	15.2*	1.5	-4.8	14.6*	-0.6
Cc1cccc(NC(=O)CN2C(=O)N/C(=C\c3cccn3-c3cccc(C(=O)O)c3)C2=O)c1	9.7	-10.7	0.2	-0.6	-3.0	x	x
COc1ccc(Nc2cccccc2=O)cc1	-2.7	-9.5	-2.1	-0.5	-2.3	x	x
CCOC(=O)CCCCC(=O)c1[nH]c(=O)[nH]c1CSc1nc(-c2ccccc2)c(C#N)c(=O)[nH]1	15.1*	16.2	61.0*	-2.2	-0.9	75.5*	1.4	GFP quench dose=>67.5
Cc1ccc(S(=O)(=O)N2CC3(COC(C)(C)OC3)C[C@H]2CON2C(C)(C)CCCC2(C)C)cc1	-1.2	-4.5	x	3.1	0.8	x	x
Clc1cc(Br)ccc1OCCN1CCOCC1	0.2	5.9	1.1	-1.0	-2.2	x	x
O=C(NCC(c1ccccc1)c1ccccc1)[C@H](Cc1ccccc1)NC1(C(=O)NC2CCCCC2)CCCC1	2.0	-13.5	x	-0.2	-4.2	x	x
COc1ccc2nc(Nc3nc(C)c(CCC(C)C)c(=O)[nH]3)nc(C)c2c1	-2.2	5.7	8.2*	-0.5	4.1	-4.0	-1.8
CC(=O)c1ccc(N(C(=O)c2csnn2)C(C(=O)NC2CCCC2)c2ccccc2)cc1 (configuration not stated)	6.9	-21.7	10.6*	5.1	2.9	1.6	-0.3
CCOC(=O)CCCCC(=O)c1[nH]c(=O)[nH]c1CSCCO	8.4	-1.1	78.4*	-1.2	-3.4	82.0*	0.0	GFP quench dose=>67.5
CN(C(=O)c1ccc(NC(=O)Cc2ccc(NC(=O)C3CCN(C(=O)C4CCC4)CC3)cc2)cc1)C1CC1	-3.9	-1.8	37.4*	-1.2	-0.4	61.5*	0.1
O=C(Nc1ccc(Cl)cc1)NC1CCCCC1Cc1ccco1 (configuration not stated)	0.0	-5.6	-0.5	1.9	-2.0	x	x
COCCNC(=O)c1cc(-c2ccccn2)nc2ccc(S(=O)(=O)N3CCC(C)CC3)cc12	0.3	-6.0	17.0*	1.5	0.8	-2.0	-1.1
COC(=O)c1ccc2cc(OC)c(OC)cc2c1	1.2	1.1	-1.0	-3.1	-4.3	x	x
CCn1c(SCC(=O)NN=Cc2c[nH]c3ccccc23)nc2ccccc21	1.8	6.5	x	-1.6	-6.1	x	x
CCOC(=O)C1(Cc2cccc(OC)c2)CCN(C/C=C/c2ccccc2)CC1	-2.1	-7.0	0.3	32.5*	2.6	x	x
COCCCNC(=O)Cn1cc(/C=C(\C#N)C(=O)NC2CC2)c2ccccc21	-5.7	-14.0	1.1	-2.5	-5.3	x	x
COc1cc(OC)c(N2CC(C(=O)Nc3cccc(C(=O)NC4CC4)c3)CC2=O)cc1Cl (configuration not stated)	-2.5	3.0	-4.7	0.3	-0.7	x	x
COc1ccc(NC(=O)CC2C(=O)Nc3ccccc3N2CC(=O)N2CCCC2)cc1 (configuration not stated)	4.0	5.6	4.1	-2.8	-2.2	x	x
Cc1ccc(C(=O)Sc2cccccc2=O)cc1	1.2	8.4	3.6	-11.8	-10.7	x	x
CCOC(=O)c1c(NC(=O)CN(C)C2CCN(C)CC2)sc(C(=O)Nc2ccccc2)c1C	0.3	12.8	7.6*	-1.1	-5.0	-1.0	-0.5
CC1(c2nnc(-c3ccccc3)o2)CC(c2ccccc2)=NO1 (configuration not stated)	1.1	7.7	-0.2	-1.3	-4.2	x	x
SMILES	LEDGF integ inh	TDP2 absorb	Rin1 Abl inh	UHRF1 binding	MBD2 DNA inh	Rin1-Abl confirm	GFP quencher	others
COCC(=O)Nc1c(C(=O)Nc2ccc3c(c2)OCO3)oc2ccccc12	-0.4	-4.7	3.1	51.3*	1.8	x	x
CN1CCCN(c2cc(-c3ccc4ccccc4c3)nc3ccnn23)CC1	4.2	0.4	12.6*	3.9	4.0	12.3*	11.6*
Cc1ccccc1OCC(=O)NCCNC(=O)c1ccccn1	1.3	13.8	14.8*	-0.1	-0.6	-0.9	1.0
CCOC(=O)C1CCCN(Cc2ccccc2OCC)C1 (configuration not stated)	0.8	-7.8	9.4*	-0.6	-1.2	-0.4	0.1
CCOC(=O)C1CCN(C(=O)CSc2nccc(C)n2)CC1	-3.8	-4.3	0.2	64.5*	-4.2	x	x
CC(=O)OC[C@H]1O[C@@H](n2ccc(=O)[nH]c2=S)C(OC(C)=O)C1OC(C)=O (some centres not stated)	2.2	-6.6	12.2*	3.3	3.3	9.3*	-0.5
Cc1ccc(C2=NOC(C)(c3nnc(-c4ccncc4)o3)C2)cc1 (configuration not stated)	-2.2	1.3	15.5*	0.9	3.4	2.1	0.0
Cn1c(=O)oc2cc(S(=O)(=O)N3CCN(C(=O)C4CCCO4)CC3)ccc21 (configuration not stated)	-2.1	4.4	x	-0.5	-1.3	x	x
CC(C)(C)n1ncc2c(=O)n(Cc3cccc(Cl)c3)cnc21	-0.8	0.0	7.6*	-3.3	-2.4	-0.8	-0.9
CCOc1cc(NCCN2CCOCC2)c([N+](=O)[O-])cc1OCC	0.6	5.7	-14.5	24.1*	-21.6	x	x

Compound activity: PubChem, The Scripps Research Institute Molecular Screening Center
